# Assay outcomes (PubChem BioAssay)
# The list is not random: actives were taken first. Their share in the collection is about 3.1%.
# CHO parental Ca = ATP-evoked calcium signal inhibitors, parental CHO, primary screen, counter-screen for OX1R antagonist project, cell-based, fluorescence, Fluo-8 calcium dye. hit rate 0.63% among 330,000. parental CHO-K1, ATP-induced calcium, Fluo-8 fluorescence. inhibition, % at 5.6 µM;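 active = inhibition above that plate's mean sample inhibition plus 3 SD, cut at about 26% in these data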
#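 Measured by: calcium-sensitive Fluo-8 fluorescence / Test system: CHO parental line / Controls: ATP-challenged DMSO wells low, unchallenged DMSO wells high / Measure: % inhibition / Compound: single nominal dose of 5.6 µM per compound / Replicates: single well per compound, no replicates / Reagent: ATP as calcium-mobilizing challenge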
# OX1R antag-1 = OX1R (HCRTR1) antagonists, primary screen, fluorescence, CHO/OX1R cells, Fluo-8 calcium, orexin A. Orexin/Hypocretin receptor type 1 (Homo sapiens), O43613. Fluo-8 calcium fluorescence. inhibition, % at 5 µM. hit rate 0.43% among 330,000;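 active = inhibition above its plate's threshold, mean inhibition of all tested compounds on the plate plus 3 SD, cut at about 37% in these data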
# Target sequence (O43613 whole entry, looked up): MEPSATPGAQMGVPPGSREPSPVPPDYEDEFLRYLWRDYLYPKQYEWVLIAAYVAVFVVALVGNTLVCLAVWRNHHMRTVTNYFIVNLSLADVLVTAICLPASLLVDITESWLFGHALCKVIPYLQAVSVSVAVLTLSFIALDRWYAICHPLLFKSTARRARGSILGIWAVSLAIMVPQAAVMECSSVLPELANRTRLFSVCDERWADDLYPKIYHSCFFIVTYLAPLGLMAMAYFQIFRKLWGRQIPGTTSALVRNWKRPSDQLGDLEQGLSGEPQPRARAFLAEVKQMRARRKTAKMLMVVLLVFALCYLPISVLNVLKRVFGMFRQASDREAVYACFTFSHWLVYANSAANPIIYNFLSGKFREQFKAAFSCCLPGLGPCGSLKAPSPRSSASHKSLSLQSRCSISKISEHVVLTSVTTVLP
# OX1R antag-2 = antagonists of human orexin 1 receptor (OX1R); OX1R-expressing cells, FRET antagonist read-out; Orexin/Hypocretin receptor type 1 (Homo sapiens), O43613; inhibition, % at 6.6 µM; AID 485270, 2010; hit rate 1.8% among 330,000; in the data active = inhibition mostly above about 38%, no sharp cut-off; inactive = mostly below about 40%
# GalR3 antagonist = GalR3 antagonists in HEK293 cells, primary screen, cell-based, fluorescence readout | hit rate 0.44% among 360,000 | Galanin receptor type 3 (Homo sapiens), O60755 | inhibition, % at 3 µM | HEK293 GalR3-CNG cAMP membrane potential fluorescence; galR3 body fused to GalR1 C-terminus;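 active = inhibition above the screen-wide average plus 3 SD, cut at about 13% in these data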;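 note: forskolin and galanin both at EC90 stimulate the cells; cAMP rise reported by CNG channel membrane potential dye signal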
# GPR7 antag = GPR7 receptor antagonists, primary screen, cell-based, fluorescence, single concentration; inhibition, % at 4.4 µM; AID 1861, 2009; hit rate 1.1% among 290,000; GPR7-expressing cells, fluorescence antagonist assay; in the data active = inhibition above about 16%, passing the limit was not always enough;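 note: cells stimulated with the agonist NPW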
# Hits are given with their value; n = inactive; x = no result given.
SMILES,CHO parental Ca,OX1R antag-1,OX1R antag-2,GalR3 antagonist,GPR7 antag
C#CCNc1cccc2c1S(=O)(=O)N[C@H](C)CO2,x,x,x,n,x
O=S(=O)(c1ccc(N2CCC(c3ccc(Cl)cc3)=N2)cc1)N(CCO)CCO,62,46,n,n,n
O=C(NCCC1=CCCCC1)c1ccc(=O)oc1,n,n,n,n,n
CC(=O)c1ccc(NC(=O)COC(=O)/C=C/c2cccs2)cc1,n,n,50,n,x
COC(=O)Cn1c2nc3ccccc3nc2c2cccc(C)c21,x,x,x,n,n
Cc1ccc(C)c(NC(=O)CN2C(=O)C3CC=CCC3C2=O)c1 (centres undefined),x,x,x,n,x
CCN(C(=O)COC(=O)c1ccccc1Nc1ccccc1)c1c(N)n(Cc2ccccc2)c(=O)[nH]c1=O,x,x,x,n,x
CC(=O)OCC(=O)C1(O)CCC2C3CC(C)C4=CC(=O)C=CC4(C)C3C(O)CC21C (centres undefined),x,x,x,n,x
O=c1[nH]c(Cc2ccccc2)nc2scc(-c3ccccc3)c12,n,n,n,n,n
Cc1nnc(SCC(=O)c2ccc(Cl)cc2)n(N)c1=O,n,n,50,n,n
CC(=NNC(=O)c1ccncc1)c1cc(Cl)ccc1Cl,x,x,x,n,x
Cc1c(NC(=O)c2ccc(=O)oc2)c(=O)n(-c2ccccc2)n1C,n,n,76,n,n
O=C(COC(=O)CSc1ccc(Cl)cc1)Nc1ccccc1,n,n,n,n,x
Cc1ccc(Cl)cc1N1CCN(C(=O)CSc2nnc3n2C(C)(C)Cc2ccccc2-3)CC1,77,77,104,n,n
O=C1NC[C@@H](CCCCN2C[C@H](Cc3ccc(O)cc3)N(CCc3ccc(O)cc3)C(=O)C2=O)N(CCc2ccc(O)cc2)C1=O,x,x,x,n,x
O=Nc1c(O)[nH]c2ccc(F)cc12,n,n,n,n,n
COc1ccccc1C(=O)Nc1cccc2cccnc12,n,n,73,n,n
COc1ccc(C2CCCCC2SCC(=O)O)cc1OC (centres undefined),x,x,x,n,x
Cc1ccc(S(=O)(=O)N2CCCC2CNC(=O)c2ccc(F)c(F)c2)cc1 (centres undefined),n,n,70,n,x
COc1ccc(OC)c(CNn2c(-c3ccccc3F)nc3ccccc3c2=O)c1,n,n,n,n,n
O=c1nc2n(c3ccc([N+](=O)[O-])cc13)CCCCC2,n,n,58.6,n,n
O=C(Nc1cccnc1)c1ccc([N+](=O)[O-])s1,n,n,53,n,x
CC(=O)NC1CCCCN(C)C1=O (centres undefined),x,x,x,n,x
Cc1cccc(NC(=O)c2cc3ccccc3o2)c1,n,n,n,n,18
CCOC(=O)C(Cc1ccccc1)NC(=O)CCCC(=O)c1ccccc1 (centres undefined),47.3,n,n,n,n
SMILES,CHO parental Ca,OX1R antag-1,OX1R antag-2,GalR3 antagonist,GPR7 antag
O=C(Nc1ccccc1)c1nc[nH]c1C(=O)NCCCCNC(=O)c1[nH]cnc1C(=O)Nc1ccccc1,n,n,n,n,x
CN1/C(=C\C(=O)c2cncc(Br)c2)C(C)(C)c2ccccc21,38.6,n,n,n,n
O=C(N/N=C/c1cc([N+](=O)[O-])ccc1Cl)c1cnccn1,n,n,71.5,n,n
O=C(Nc1ccc(S(=O)(=O)N2CCOCC2)cc1)c1ccc(F)cc1,n,n,n,n,n
O=C1C(Cl)=C(N2CCN(c3ccccc3[N+](=O)[O-])CC2)C(=O)c2ccccc21,n,n,54.9,n,n
Cc1cc2c(N=O)c(NO)ccc2[nH]1,n,n,62,x,n
O=C(Oc1ccccc1)c1ccccc1OS(=O)(=O)c1ccccc1,65,61,n,n,n
O=C(Nc1ccc(Oc2ccccc2)cc1)c1ccc2sc([C@H]3C[C@H](O)[C@@H](CO)O3)nc2c1,x,x,x,n,x
O=C(Nc1ccccc1F)c1ccc(-c2cccc([N+](=O)[O-])c2)o1,n,n,64,n,n
O=C(NCc1ccco1)c1cc([N+](=O)[O-])ccc1Cl,n,n,n,n,n
COc1ccc(COCC(O)CN2CCC(CN3C(=O)c4cccc5cccc(c45)C3=O)CC2)cc1OC (centres undefined),n,n,49.1,n,n
O=[N+]([O-])c1ccc(C2=NN(c3ccccc3)C(c3ccco3)C2)cc1 (centres undefined),x,x,x,n,24.4
COc1cccc(C2C(C#N)=C(N)Oc3c2oc(CO)cc3=O)c1OC (centres undefined),n,n,n,n,n
CCC(c1nnnn1-c1c(C)cccc1C)N1CCCN(Cc2ccc(F)cc2)CC1 (centres undefined),x,x,x,n,x
CC(=O)CCC(=O)CNC(=O)CC[C@H]1O[C@@H](n2ccc(=O)[nH]c2=O)[C@H](O)[C@@H]1O,x,x,x,n,x
CCCCN1C(=O)C2(NNc3ccccc3O2)c2ccccc21 (centres undefined),n,36.9,n,n,n
CC(C)C(NCC(=O)Nc1ccccc1C(=O)NC1CC1)c1ccccc1 (centres undefined),n,n,43,n,x
Cc1ccc(N=Cc2nc(-c3ccc(C)cc3)oc2O)cc1,x,x,x,n,n
O=C(C(=O)N1CCN(S(=O)(=O)c2ccccc2)CC1)c1cccc(C(F)(F)F)c1,x,x,x,n,x
COCCNC(=S)N(CCc1c(C)[nH]c2ccc(F)cc12)Cc1cccs1,n,n,n,n,20
Cc1nc(C(F)(F)F)ccc1C(=O)N1CCCCCC1(C)C(=O)NCC(C)C (centres undefined),x,x,x,n,x
CCOC(=O)CSc1nc2c(sc(=S)n2-c2ccccc2OC)c(=O)n1Cc1ccco1,n,n,n,n,n
CC(C)(C)OC(=O)NCCCCCNC(=O)c1[nH]cnc1C(=O)N[C@@H](Cc1ccccc1)C(=O)OC(C)(C)C,40,n,n,x,x
CC(C)(C)[C@H](NC(=O)c1ccc(N)c(Cl)c1)C(=O)N1CCC[C@H]1C(=O)N[C@H](C#N)CC(=O)O,x,x,x,n,x
CCOC(=O)C1=C(C(=O)OCC)C2N(Cc3ccccc3)c3ccccc3[C@@]23C[C@@H](C(=O)OC)N(S(=O)(=O)c2ccc(C(F)(F)F)cc2)C3=N1 (some centres undefined),x,x,x,n,x
SMILES,CHO parental Ca,OX1R antag-1,OX1R antag-2,GalR3 antagonist,GPR7 antag
CCc1oc2ccccc2c1C(=O)c1cc(Br)c(O)c(Br)c1,n,n,76,n,n
CC1(C)CC(=O)C=C(c2ccc(COC(=O)c3ccc(Br)cc3)cc2)C1=O,x,x,x,n,x
CCOC(=O)C1(Cc2ccc(OC)cc2)CCN(C(=O)c2sc(C)nc2C)CC1,n,n,n,n,n
O=C(COc1ccccc1/C=C1\SC(=S)NC1=O)Nc1ccc(F)cc1,n,n,57.2,n,x
O=[N+]([O-])c1cc(S(=O)(=O)N2CCCC2)ccc1NCCCN1CCOCC1,n,n,51,n,n
COc1cc(/C=C/c2[nH]c(=O)[nH]c(=O)c2[N+](=O)[O-])cc([N+](=O)[O-])c1O,n,n,63,n,n
O=C(Nc1nc(-c2cccs2)c(C(=O)C(F)(F)F)s1)c1ccccc1,n,n,60,n,n
